Assay results taken from ChEMBL document CHEMBL4229344 (Eur J Med Chem, 2018).

Legend:
[1] = target: Serine/threonine-protein kinase Nek3 (Homo sapiens) (UniProt P51956); assay: Binding affinity to wild-type human full length NEK3 (M1 to R506 residues) expressed in mammalian expression system assessed as residual binding level at 1 uM by Kinomescan method relative to control
Summary of the method: (§1)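 KINOMEscan competition binding against 468 purified kinases/mutants, test compound at 1 µM; residual binding relative to control.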

[2] = target: Phosphatidylinositol 4-phosphate 5-kinase type-1 gamma (Homo sapiens) (UniProt O60331); assay: Binding affinity to wild-type human partial length PIP5K1C (M1 to T668 residues) expressed in mammalian expression system assessed as residual binding level at 1 uM by Kinomescan method relative to control
Summary of the method: (§2)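 KINOMEscan competition binding against a panel of 468 purified kinases/mutants, compound tested at 1 μM; readout is relative binding activity versus control.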

[3] = target: Platelet-derived growth factor receptor alpha (Homo sapiens, UniProt P16234)
[4] = target: Tyrosine-protein kinase TXK (Homo sapiens) (UniProt P42681); assay: Binding affinity to wild-type human partial length TXK (L238 to W527 residues) expressed in bacterial expression system assessed as residual binding level at 1 uM by Kinomescan method relative to control
Sequence of Tyrosine-protein kinase TXK (Homo sapiens) (P42681 whole entry, the tested form may be a part): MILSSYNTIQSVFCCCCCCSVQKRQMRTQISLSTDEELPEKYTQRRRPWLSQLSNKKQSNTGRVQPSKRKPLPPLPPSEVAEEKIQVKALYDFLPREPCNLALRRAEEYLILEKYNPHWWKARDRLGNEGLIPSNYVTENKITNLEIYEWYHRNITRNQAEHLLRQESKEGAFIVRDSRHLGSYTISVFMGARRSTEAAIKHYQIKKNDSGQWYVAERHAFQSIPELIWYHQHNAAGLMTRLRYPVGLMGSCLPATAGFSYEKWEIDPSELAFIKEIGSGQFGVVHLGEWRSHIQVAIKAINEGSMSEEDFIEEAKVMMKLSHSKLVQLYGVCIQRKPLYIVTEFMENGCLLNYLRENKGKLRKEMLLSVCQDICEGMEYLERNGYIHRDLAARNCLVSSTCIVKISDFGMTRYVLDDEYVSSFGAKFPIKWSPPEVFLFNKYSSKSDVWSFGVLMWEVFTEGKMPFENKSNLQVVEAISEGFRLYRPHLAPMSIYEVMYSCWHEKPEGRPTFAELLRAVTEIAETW

[5] = target: Phosphatidylinositol 4-phosphate 3-kinase C2 domain-containing subunit beta (Homo sapiens) (UniProt O00750); assay: Binding affinity to wild-type human partial length PIK3C2B (M1 to L1634 residues) expressed in mammalian expression system assessed as residual binding level at 1 uM by Kinomescan method relative to control
NCI-H1703 = assay: Antiproliferative activity against human NCI-H1703 cells after 72 hrs by CellTiter-Glo or CCK-8 assay; format: functional; conditions: NCI-H1703, 72 h
Summary of the method: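 Cells in RPMI 1640 with 10% FBS at 37 °C, 5% CO2, seeded at 1–3 × 10^4 cells/mL with serial compound dilutions for 72 h. Viability read by CellTiter-Glo luminescence or CCK-8 absorbance (450/655 nm), normalized to DMSO control.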

[6] = target: LIM domain kinase 1 (Homo sapiens) (UniProt P53667); assay: Binding affinity to wild-type human full length LIMK1 (M1 to D647 residues) expressed in bacterial expression system assessed as residual binding level at 1 uM by Kinomescan method relative to control
Summary of the method: (§3)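 Single-concentration (1 μM) competition-binding screen run by KINOMEscan against a panel of 468 purified kinases and mutants. The read-out is the relative binding activity of the test compound to each kinase.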

[7] = target: MAP kinase-activated protein kinase 2 (Homo sapiens) (UniProt P49137); assay: Binding affinity to wild-type human partial length MAPKAPK2 (V48 to D345 residues) expressed in bacterial expression system assessed as residual binding level at 1 uM by Kinomescan method relative to control
Summary of the method: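 Kinome-wide competition binding screen against a panel of 468 purified kinases/mutants, with the test compound at a single concentration of 1 μM. Read-out is the relative binding activity of each kinase in the presence of compound.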

[8] = tested on: Fibroblast growth factor receptor 3 (Homo sapiens), P22607 [G697C]; assay: Binding affinity to human partial length FGFR3 G697C mutant (R442 to S771 residues) expressed in bacterial expression system assessed as residual binding level at 1 uM by Kinomescan method relative to control
Summary of the method: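 Kinome-wide single-concentration binding screen (KINOMEscan) at 1 μM against a panel of 468 purified kinases and mutants. Read-out is relative binding of each kinase compared with control. Selectivity across the panel was summarised as an S(10) score.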

[9] = target: Ephrin type-A receptor 1 (Homo sapiens) (UniProt P21709); assay: Binding affinity to wild-type human partial length EPHA1 (V588 to I913 residues) expressed in bacterial expression system assessed as residual binding level at 1 uM by Kinomescan method relative to control
Sequence of Ephrin type-A receptor 1 (Homo sapiens) (P21709 whole entry, the tested form may be a part): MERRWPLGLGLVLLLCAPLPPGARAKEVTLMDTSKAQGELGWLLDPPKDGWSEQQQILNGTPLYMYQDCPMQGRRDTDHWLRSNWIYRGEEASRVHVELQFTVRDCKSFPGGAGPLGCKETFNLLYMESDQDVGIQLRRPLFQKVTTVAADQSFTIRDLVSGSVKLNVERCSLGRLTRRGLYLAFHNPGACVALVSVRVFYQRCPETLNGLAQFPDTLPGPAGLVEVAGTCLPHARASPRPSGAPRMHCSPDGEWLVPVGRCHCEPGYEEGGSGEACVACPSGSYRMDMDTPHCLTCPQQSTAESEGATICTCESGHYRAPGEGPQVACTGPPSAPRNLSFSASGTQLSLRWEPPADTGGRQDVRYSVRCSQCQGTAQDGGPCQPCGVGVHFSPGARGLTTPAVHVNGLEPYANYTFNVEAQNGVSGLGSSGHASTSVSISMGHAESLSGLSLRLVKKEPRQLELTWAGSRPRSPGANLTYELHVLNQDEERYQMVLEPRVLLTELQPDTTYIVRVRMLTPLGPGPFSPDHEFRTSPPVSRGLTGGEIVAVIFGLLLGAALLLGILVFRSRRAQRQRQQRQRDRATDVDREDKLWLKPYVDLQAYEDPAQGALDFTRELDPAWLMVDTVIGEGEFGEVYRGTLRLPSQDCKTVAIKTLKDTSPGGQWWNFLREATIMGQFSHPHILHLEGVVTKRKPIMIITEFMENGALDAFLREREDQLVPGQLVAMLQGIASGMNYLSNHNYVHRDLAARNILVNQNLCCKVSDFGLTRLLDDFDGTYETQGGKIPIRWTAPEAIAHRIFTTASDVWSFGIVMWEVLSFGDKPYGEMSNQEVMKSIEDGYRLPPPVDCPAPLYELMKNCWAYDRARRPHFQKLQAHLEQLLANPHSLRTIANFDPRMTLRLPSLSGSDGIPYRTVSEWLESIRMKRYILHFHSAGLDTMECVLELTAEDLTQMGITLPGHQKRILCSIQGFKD

[10] = target: Serine/threonine-protein kinase Chk2 (Homo sapiens) (UniProt O96017); assay: Binding affinity to wild-type human partial length CHEK2 (S253 to E574 residues) expressed in bacterial expression system assessed as residual binding level at 1 uM by Kinomescan method relative to control
[11] = target: Calcium-dependent protein kinase 1 (Plasmodium falciparum) (UniProt P62344); assay: Binding affinity to wild-type Plasmodium falciparum 3D7 full length CDPK1 (M1 to S524 residues) expressed in mammalian expression system assessed as residual binding level at 1 uM by Kinomescan method relative to control; summary of the method: as §1
[12] = target: Tyrosine-protein kinase Tec (Homo sapiens) (UniProt P42680); assay: Binding affinity to wild-type human partial length TEC (L341 to D620 residues) expressed in bacterial expression system assessed as residual binding level at 1 uM by Kinomescan method relative to control
Sequence of Tyrosine-protein kinase Tec (Homo sapiens) (P42680 whole entry, the tested form may be a part): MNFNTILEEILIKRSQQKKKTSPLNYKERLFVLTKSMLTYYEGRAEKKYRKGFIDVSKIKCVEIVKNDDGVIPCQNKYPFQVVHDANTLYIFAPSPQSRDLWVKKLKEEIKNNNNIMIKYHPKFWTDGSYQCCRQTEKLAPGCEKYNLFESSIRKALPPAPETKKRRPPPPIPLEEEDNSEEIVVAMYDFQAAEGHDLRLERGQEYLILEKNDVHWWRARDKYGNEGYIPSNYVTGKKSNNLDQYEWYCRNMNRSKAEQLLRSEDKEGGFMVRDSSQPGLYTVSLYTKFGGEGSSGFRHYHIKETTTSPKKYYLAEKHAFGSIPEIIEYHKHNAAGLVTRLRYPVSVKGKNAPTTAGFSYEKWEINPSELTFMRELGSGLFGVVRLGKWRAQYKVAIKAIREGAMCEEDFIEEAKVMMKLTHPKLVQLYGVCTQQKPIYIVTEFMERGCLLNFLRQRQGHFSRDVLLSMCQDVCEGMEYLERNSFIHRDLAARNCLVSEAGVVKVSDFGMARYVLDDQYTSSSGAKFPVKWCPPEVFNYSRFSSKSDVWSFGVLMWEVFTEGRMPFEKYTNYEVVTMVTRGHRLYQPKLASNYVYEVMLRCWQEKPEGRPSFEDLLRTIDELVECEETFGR

[13] = target: Ribosomal protein S6 kinase alpha-1 (Homo sapiens) (UniProt Q15418); assay: Binding affinity to wild-type human partial length C-terminal RSK1 kinase domain 2 (P360 to L681 residues) expressed in bacterial expression system assessed as residual binding level at 1 uM by Kinomescan method relative to control
Sequence of Ribosomal protein S6 kinase alpha-1 (Homo sapiens) (Q15418 whole entry, the tested form may be a part): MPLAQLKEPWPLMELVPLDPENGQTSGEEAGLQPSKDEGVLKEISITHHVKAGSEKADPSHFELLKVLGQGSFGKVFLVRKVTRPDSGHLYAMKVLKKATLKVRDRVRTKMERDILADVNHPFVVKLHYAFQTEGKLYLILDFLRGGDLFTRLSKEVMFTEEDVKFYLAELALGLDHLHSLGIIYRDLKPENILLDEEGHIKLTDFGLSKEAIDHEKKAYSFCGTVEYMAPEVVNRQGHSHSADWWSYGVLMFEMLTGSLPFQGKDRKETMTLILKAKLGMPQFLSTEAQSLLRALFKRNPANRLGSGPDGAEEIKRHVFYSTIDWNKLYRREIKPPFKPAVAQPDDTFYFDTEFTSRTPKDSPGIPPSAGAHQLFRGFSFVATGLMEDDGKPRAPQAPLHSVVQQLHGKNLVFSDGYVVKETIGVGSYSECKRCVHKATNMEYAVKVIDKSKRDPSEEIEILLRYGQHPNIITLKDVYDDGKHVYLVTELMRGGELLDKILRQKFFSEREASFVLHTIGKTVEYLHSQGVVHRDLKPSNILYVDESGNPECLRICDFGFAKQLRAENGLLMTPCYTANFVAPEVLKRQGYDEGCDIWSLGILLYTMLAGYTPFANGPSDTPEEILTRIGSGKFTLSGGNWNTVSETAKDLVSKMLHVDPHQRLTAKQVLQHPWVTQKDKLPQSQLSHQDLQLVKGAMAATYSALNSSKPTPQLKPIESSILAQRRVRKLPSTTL

[14] = tested on: eIF-2-alpha kinase GCN2 (Homo sapiens), Q9P2K8 [S808G]; assay: Binding affinity to wild-type human partial length GCN2 kinase domain 2 (R585 to T1018 residues) S808G mutant expressed in bacterial expression system assessed as residual binding level at 1 uM by Kinomescan method relative to control
[15] = target: Receptor-type tyrosine-protein kinase FLT3 (Homo sapiens) (UniProt P36888); assay: Binding affinity to wild-type human partial length autoinhibited FLT3 (H564 to Y969 residues) expressed in mammalian expression system assessed as residual binding level at 1 uM by Kinomescan method relative to control
[16] = target: Homeodomain-interacting protein kinase 2 (Homo sapiens) (UniProt Q9H2X6); assay: Binding affinity to wild-type human partial length HIPK2 (M153 to S564 residues) expressed in mammalian expression system assessed as residual binding level at 1 uM by Kinomescan method relative to control
Sequence of Homeodomain-interacting protein kinase 2 (Homo sapiens) (Q9H2X6 whole entry, looked up, the tested form may be a part): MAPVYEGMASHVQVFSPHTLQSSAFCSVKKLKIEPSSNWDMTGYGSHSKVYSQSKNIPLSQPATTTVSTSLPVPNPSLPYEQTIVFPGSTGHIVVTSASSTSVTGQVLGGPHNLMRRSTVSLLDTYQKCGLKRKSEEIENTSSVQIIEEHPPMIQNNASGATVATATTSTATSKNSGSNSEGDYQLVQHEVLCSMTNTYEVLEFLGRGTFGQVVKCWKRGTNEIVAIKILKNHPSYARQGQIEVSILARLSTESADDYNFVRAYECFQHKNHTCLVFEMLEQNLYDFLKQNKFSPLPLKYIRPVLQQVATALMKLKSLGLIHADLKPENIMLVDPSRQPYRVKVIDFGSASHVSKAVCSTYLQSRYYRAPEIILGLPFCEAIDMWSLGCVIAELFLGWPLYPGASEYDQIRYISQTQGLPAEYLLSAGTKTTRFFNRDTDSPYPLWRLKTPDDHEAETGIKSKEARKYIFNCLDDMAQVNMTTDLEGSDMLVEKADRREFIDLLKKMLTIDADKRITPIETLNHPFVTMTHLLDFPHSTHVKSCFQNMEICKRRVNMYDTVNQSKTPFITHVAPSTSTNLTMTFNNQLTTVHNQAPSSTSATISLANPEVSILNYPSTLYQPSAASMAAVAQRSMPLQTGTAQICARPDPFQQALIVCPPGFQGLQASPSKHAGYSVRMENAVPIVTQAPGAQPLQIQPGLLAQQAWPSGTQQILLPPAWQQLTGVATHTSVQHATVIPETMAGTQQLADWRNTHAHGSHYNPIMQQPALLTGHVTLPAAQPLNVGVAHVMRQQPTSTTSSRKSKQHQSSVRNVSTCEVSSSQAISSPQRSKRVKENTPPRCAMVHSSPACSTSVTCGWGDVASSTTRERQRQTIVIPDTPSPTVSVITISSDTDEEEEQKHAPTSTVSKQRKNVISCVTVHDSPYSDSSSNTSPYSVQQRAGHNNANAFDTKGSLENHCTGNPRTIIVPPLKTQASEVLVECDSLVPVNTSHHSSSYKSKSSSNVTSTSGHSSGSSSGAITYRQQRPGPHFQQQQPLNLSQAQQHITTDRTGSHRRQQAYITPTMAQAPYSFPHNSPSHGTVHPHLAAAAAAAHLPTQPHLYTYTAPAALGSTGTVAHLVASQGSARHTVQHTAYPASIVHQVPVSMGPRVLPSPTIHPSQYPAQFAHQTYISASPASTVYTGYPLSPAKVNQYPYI

[17] = target: Serine/threonine-protein kinase Sgk3 (Homo sapiens) (UniProt Q96BR1); assay: Binding affinity to wild-type human partial length SGK3 (M119 to L496 residues) expressed in mammalian expression system assessed as residual binding level at 1 uM by Kinomescan method relative to control; summary of the method: as §2
Sequence of Serine/threonine-protein kinase Sgk3 (Homo sapiens) (Q96BR1 whole entry, the tested form may be a part): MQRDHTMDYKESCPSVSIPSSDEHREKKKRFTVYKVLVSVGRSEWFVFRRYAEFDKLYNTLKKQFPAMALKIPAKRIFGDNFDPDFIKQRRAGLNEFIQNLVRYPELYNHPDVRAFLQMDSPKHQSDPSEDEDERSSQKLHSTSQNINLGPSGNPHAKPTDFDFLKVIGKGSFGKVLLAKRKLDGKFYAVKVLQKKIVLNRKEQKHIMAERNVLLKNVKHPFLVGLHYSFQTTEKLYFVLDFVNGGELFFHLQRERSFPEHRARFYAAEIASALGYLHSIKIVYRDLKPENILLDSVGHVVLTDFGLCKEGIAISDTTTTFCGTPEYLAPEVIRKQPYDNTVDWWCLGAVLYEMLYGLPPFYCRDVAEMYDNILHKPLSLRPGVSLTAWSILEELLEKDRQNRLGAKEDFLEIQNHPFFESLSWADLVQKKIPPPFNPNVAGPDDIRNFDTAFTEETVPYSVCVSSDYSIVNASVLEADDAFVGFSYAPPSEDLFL

[18] = target: Activin receptor type-1-like (Homo sapiens) (UniProt P37023); assay: Binding affinity to wild-type human ACVRL1 (L164 to Q503 residues) expressed in bacterial expression system assessed as residual binding level at 1 uM by Kinomescan method relative to control; summary of the method: as §3
[19] = target: Mitogen-activated protein kinase kinase kinase 14 (Homo sapiens) (UniProt Q99558); assay: Binding affinity to wild-type human partial length NIK (L318 to P947 residues) expressed in mammalian expression system assessed as residual binding level at 1 uM by Kinomescan method relative to control; summary of the method: as §2
[20] = target: Aurora kinase B (Homo sapiens) (UniProt Q96GD4); assay: Binding affinity to wild-type human partial length AURKB (D25 to A303 residues) expressed in mammalian expression system assessed as residual binding level at 1 uM by Kinomescan method relative to control
Sequence of Aurora kinase B (Homo sapiens) (Q96GD4 whole entry, the tested form may be a part): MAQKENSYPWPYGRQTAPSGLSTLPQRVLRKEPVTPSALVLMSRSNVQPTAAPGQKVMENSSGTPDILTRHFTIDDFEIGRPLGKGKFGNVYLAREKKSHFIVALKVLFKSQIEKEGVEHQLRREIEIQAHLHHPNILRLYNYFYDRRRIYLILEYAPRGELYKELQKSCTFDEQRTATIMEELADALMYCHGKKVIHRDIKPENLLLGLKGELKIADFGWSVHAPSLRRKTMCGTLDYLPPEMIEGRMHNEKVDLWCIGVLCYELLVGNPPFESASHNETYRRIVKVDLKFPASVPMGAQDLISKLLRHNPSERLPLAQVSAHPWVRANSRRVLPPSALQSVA
Summary of the method: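 Single-concentration KINOMEscan (DiscoverX) binding screen at 1 μM against a panel of 468 purified kinases and mutants. The read-out is binding relative to control.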

Compound: Cc1ccc(NC(=O)c2ccc(CN(CCN(C)C)C(=O)c3cccnc3)cc2)cc1Nc1nccc(-c2cccnc2)n1
- Activity [1]: 73%
- Activity [2]: 83%
- GI50 [3]: 34 nM
- Activity [4]: 100%
- Activity [5]: 97%
- GI50 (NCI-H1703): 5370 nM
- Activity [6]: 100%
- Activity [7]: 92%
- Activity [8]: 100%
- Activity [9]: 100%
- Activity [10]: 95%
- Activity [11]: 82%
- Activity [12]: 100%
- Activity [13]: 100%
- Activity [14]: 71%
- Activity [15]: 100%
- Activity [16]: 100%
- Activity [17]: 92%
- Activity [18]: 100%
- Activity [19]: 82%
- Activity [20]: 93%
